From ChEMBL document CHEMBL1255398, “In vitro activities of eight antifungal drugs against 55 clinical isolates of Fonsecaea spp” (2010)
Starred links: 1 amine or outer side, 2 acyl side, 3 side chain; linkers in the order of their positions; H or OH if unused. Positions of bridges follow the written chain, without caps; N, C: chain ends. Non-standard residues stand in square brackets, D forms with d. Residues, ends and D or L forms follow the SMILES beside them. *: point of attachment. pTerphenylCO(4''-OnC5H11) = CCCCCOc1ccc(-c2ccc(-c3ccc(C(=O)*)cc3)cc2)cc1; Orn(4R-OH,5R-OH) = O=C([C@H](C[C@@H](O)[C@@H](O)N[*:3])N[*:1])[*:2]; hTyr(3S-OH,4S-OH) = N[C@H](C(=O)O)[C@H](O)[C@@H](O)c1ccc(O)cc1; Pro(3S-OH,4S-Me) = C[C@H]1CN[C@H](C(=O)O)[C@H]1O; Hyp = O=C(O)[C@@H]1C[C@@H](O)CN1

How the values were obtained:
Type in all cases: functional
Fonsecaea monophora = test: Antimicrobial activity against Fonsecaea monophora isolates after 72 hrs by CLSI M38-A2 protocol method
Procedure, shortened: (§1)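 Broth microdilution per CLSI M38-A2. Isolates grown on potato dextrose agar at 35°C for up to 7 days. Inocula were scraped into saline with 0.05% Tween 40, settled 3 to 5 min, and adjusted at 530 nm to 68 to 71% transmission (1.5 × 104 to 4 × 10^4 CFU/ml). Incubated 72 h at 35°C and read visually against drug-free control: MIC at 100% or ≥50% inhibition depending on drug, MEC microscopically by compact hyphae.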

Fonsecaea [1] = test: Antimicrobial activity against Fonsecaea isolates after 72 hrs by CLSI M38-A2 protocol method; procedure, shortened: as §1
Fonsecaea pedrosoi = test: Antimicrobial activity against Fonsecaea pedrosoi isolates after 72 hrs by CLSI M38-A2 protocol method; procedure, shortened: as §1
Fonsecaea [2] = test: Antimicrobial activity against Fonsecaea nubica isolates after 72 hrs by CLSI M38-A2 protocol method; procedure, shortened: as §1

CC[C@H](C)C[C@H](C)CCCCCCCCC(=O)N[C@H]1C[C@@H](O)[C@@H](NCCN)NC(=O)[C@@H]2[C@@H](O)CCN2C(=O)[C@H]([C@H](O)CCN)NC(=O)[C@H]([C@H](O)[C@@H](O)c2ccc(O)cc2)NC(=O)[C@@H]2C[C@@H](O)CN2C(=O)[C@H]([C@@H](C)O)NC1=O [CASPOFUNGIN]
4 µg/mL: MIC50 (Fonsecaea pedrosoi) | MIC90 (Fonsecaea pedrosoi) | MIC90 (Fonsecaea [2])
2 µg/mL: MIC50 (Fonsecaea monophora) | MIC90 (Fonsecaea monophora) | MIC50 (Fonsecaea [1]) | MIC90 (Fonsecaea [1]) | MIC (Fonsecaea [2]) | MIC50 (Fonsecaea [2])

C[C@@H](c1nc(-c2ccc(C#N)cc2)cs1)[C@](O)(Cn1cncn1)c1cc(F)ccc1F [ISAVUCONAZOLE]
0.5 µg/mL: MIC90 (Fonsecaea [2])
0.125 µg/mL: MIC50 (Fonsecaea monophora) | MIC50 (Fonsecaea [2])
0.25 µg/mL: MIC90 (Fonsecaea monophora) | MIC50 (Fonsecaea [1]) | MIC90 (Fonsecaea [1]) | MIC50 (Fonsecaea pedrosoi) | MIC90 (Fonsecaea pedrosoi)

CC[C@@H]([C@H](C)O)n1ncn(-c2ccc(N3CCN(c4ccc(OC[C@@H]5CO[C@@](Cn6cncn6)(c6ccc(F)cc6F)C5)cc4)CC3)cc2)c1=O [POSACONAZOLE]
0.031 µg/mL: MIC50 (Fonsecaea monophora) | MIC50 (Fonsecaea [1]) | MIC (Fonsecaea [2]) | MIC50 (Fonsecaea [2])
0.063 µg/mL: MIC90 (Fonsecaea monophora) | MIC90 (Fonsecaea [1]) | MIC50 (Fonsecaea pedrosoi) | MIC90 (Fonsecaea pedrosoi) | MIC90 (Fonsecaea [2])

CCCCCOc1ccc(-c2ccc(-c3ccc(C(=O)N[C@H]4C[C@@H](O)[C@@H](O)NC(=O)[C@@H]5[C@@H](O)[C@@H](C)CN5C(=O)[C@H]([C@@H](C)O)NC(=O)[C@H]([C@H](O)[C@@H](O)c5ccc(O)cc5)NC(=O)[C@@H]5C[C@@H](O)CN5C(=O)[C@H]([C@@H](C)O)NC4=O)cc3)cc2)cc1 [ANIDULAFUNGIN] ({pTerphenylCO(4''-OnC5H11)}-[Orn(4R-OH,5R-OH)]T[Hyp][hTyr(3S-OH,4S-OH)]T[Pro(3S-OH,4S-Me)]; lactam 1-C)
8 µg/mL: MIC90 (Fonsecaea monophora) | MIC50 (Fonsecaea pedrosoi) | MIC90 (Fonsecaea pedrosoi) | MIC90 (Fonsecaea [2])
2 µg/mL: MIC (Fonsecaea [2]) | MIC50 (Fonsecaea [2])
4 µg/mL: MIC50 (Fonsecaea monophora)

CCC(C)n1ncn(-c2ccc(N3CCN(c4ccc(OCC5COC(Cn6cncn6)(c6ccc(Cl)cc6Cl)O5)cc4)CC3)cc2)c1=O (configuration not stated) [ITRACONAZOLE]
0.125 µg/mL: MIC90 (Fonsecaea monophora) | MIC90 (Fonsecaea [1]) | MIC90 (Fonsecaea pedrosoi) | MIC50 (Fonsecaea [2])
0.25 µg/mL: MIC90 (Fonsecaea [2])
0.063 µg/mL: MIC50 (Fonsecaea monophora) | MIC50 (Fonsecaea [1]) | MIC50 (Fonsecaea pedrosoi)

C[C@@H]1[C@H](O)[C@@H](C)/C=C/C=C/C=C/C=C/C=C/C=C/C=C/[C@H](O[C@@H]2O[C@H](C)[C@@H](O)[C@H](N)[C@@H]2O)C[C@@H]2O[C@](O)(C[C@@H](O)C[C@@H](O)[C@H](O)CC[C@@H](O)C[C@@H](O)CC(=O)O[C@H]1C)C[C@H](O)[C@H]2C(=O)O [AMPHOTERICIN B]
2 µg/mL: MIC90 (Fonsecaea monophora) | MIC90 (Fonsecaea [1]) | MIC90 (Fonsecaea pedrosoi) | MIC90 (Fonsecaea [2])
1 µg/mL: MIC50 (Fonsecaea monophora) | MIC50 (Fonsecaea [1]) | MIC50 (Fonsecaea pedrosoi) | MIC50 (Fonsecaea [2])

C[C@@H](c1ncncc1F)[C@](O)(Cn1cncn1)c1ccc(F)cc1F [VORICONAZOLE]
0.125 µg/mL: MIC90 (Fonsecaea monophora)
0.5 µg/mL: MIC90 (Fonsecaea [1]) | MIC50 (Fonsecaea pedrosoi) | MIC90 (Fonsecaea pedrosoi) | MIC90 (Fonsecaea [2])
0.25 µg/mL: MIC50 (Fonsecaea [1]) | MIC (Fonsecaea [2]) | MIC50 (Fonsecaea [2])
0.063 µg/mL: MIC50 (Fonsecaea monophora)

OC(Cn1cncn1)(Cn1cncn1)c1ccc(F)cc1F [FLUCONAZOLE]
32 µg/mL: MIC90 (Fonsecaea monophora) | MIC90 (Fonsecaea [1]) | MIC50 (Fonsecaea pedrosoi) | MIC90 (Fonsecaea pedrosoi) | MIC90 (Fonsecaea [2])
16 µg/mL: MIC50 (Fonsecaea monophora) | MIC50 (Fonsecaea [1]) | MIC (Fonsecaea [2]) | MIC50 (Fonsecaea [2])
